The source of these data is ChEMBL document CHEMBL4699669, “Discovery of a Potent Adenine-Benzyltriazolo-Pleuromutilin Conjugate with Pronounced Antibacterial Activity against MRSA” (J Med Chem, 2020).

For data set [1], the system named is Staphylococcus aureus. Description: Antibacterial activity against methicilin-resistant Staphylococcus aureus USA300 FPR3757 incubated for 20 to 24 hrs by microbroth dilution assay. It is filed as functional. To be noted: time hrs 20-24. The method in brief:
(§1)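 Broth microdilution per EUCAST in Mueller-Hinton broth. Inoculum 5.0·10^5 CFU/mL, prepared from overnight single-colony cultures at OD600 0.1 then diluted 100x. Final compound concentrations 0.015–16 µg/mL. Incubation at 37 °C for 20–24 h, protected from light. MIC is the lowest concentration with no visible growth. Each replicate uses three cultures; n = 2–3.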
On the technique in general: In broth dilution the organism is exposed to a series of concentrations in liquid medium.

For data set [2], the system named is Staphylococcus aureus. As to the kind of experiment: Antibacterial activity against methicilin-resistant Staphylococcus aureus USA300 FPR3757 incubated for 20 hrs by microbroth dilution assay. The data set is classed as functional. An outline of the steps: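 MBC determined from a completed MIC replicate (MRSA USA300 FPR3757, Mueller-Hinton, 5.0·10^5 CFU/mL). […] MBC is the lowest concentration giving a 99.9% reduction of the starting inoculum; n = 3.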

In data set [3] the test system is Staphylococcus aureus. As to the kind of experiment: Antibacterial activity against methicilin-resistant Staphylococcus aureus 55508 incubated for 20 to 24 hrs by microbroth dilution assay. It is filed as functional. To be noted: time hrs 20-24. The method in brief: as §1
In data set [4] the test system is Staphylococcus aureus. As to the kind of experiment: Antibacterial activity against methicilin-resistant Staphylococcus aureus 52518 incubated for 20 to 24 hrs by microbroth dilution assay. The data set is classed as functional. To be noted: time hrs 20-24. An outline of the steps:
as §1

Data set [5] concerns Staphylococcus aureus. As to the kind of experiment: Antibacterial activity against methicilin-resistant Staphylococcus aureus 4828 incubated for 20 to 24 hrs by microbroth dilution assay. The data set is classed as functional. To be noted: time hrs 20-24. The method in brief: as §1
The test system of data set [6] is Staphylococcus epidermidis. As to the kind of experiment: Antibacterial activity against methicilin-resistant Staphylococcus epidermis 933010 incubated for 20 to 24 hrs by microbroth dilution assay. It is filed as functional. To be noted: time hrs 20-24. The method in brief:
as §1

Data set [7] concerns Caco-2. Description: Cytotoxicity against differentiated human Caco2 cells assessed as increase in ATP level at 33 ug/ml incubated for 3 hrs by Cell-titer Glo assay. It is filed as cell-based. To be noted: caco-2, 3 h, dose 33 µg/ml. An outline of the steps: (§2)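 Cells rinsed of growth medium, then exposed 3 h at 37 °C, 220 rpm, light-protected, to compound in HBSS with 10 mM HEPES, pH 7.4 (final DMSO <1% at top concentrations). Plates equilibrated 10 min at rt, CellTiter-Glo 2.0 added, mixed 2 min, signal stabilized 10 min. Luminescence (ATP) normalized to HBSS-only control cells. Mean ± SD of 3 wells, one passage.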

Data set [8] deals with Caco-2. As to the kind of experiment: Cytotoxicity against differentiated human Caco2 cells assessed as ATP level at 33 ug/ml incubated for 3 hrs by Cell-titer Glo assay. It is filed as cell-based. To be noted: caco-2, 3 h, dose 33 µg/ml. The method in brief: as §2
The subject of data set [9] is Caco-2. Description: Cytotoxicity against human Caco2 cells assessed as cell viability at 33 ug/ml incubated for 3 hrs by MTT assay. It is filed as cell-based. To be noted: caco-2, 3 h, dose 33 µg/ml. The method in brief: (§3)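 Undifferentiated Caco-2 cells, medium aspirated, treated 3 h at 37 °C, 220 rpm with compound in HEPES-buffered HBSS (HBSS alone as negative control, SDS as positive control). MTT then added (final 0.5 mg mL⁻¹) for 2 h more. Formazan dissolved overnight at 4 °C in 10 mM HCl/50% isobutanol/10% SDS. Mean ± SD of 3 wells, one passage.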

Data set [10] concerns Caco-2. Description: Cytotoxicity against differentiated human Caco2 cells assessed as increase in ATP level at 108 ug/ml incubated for 3 hrs by Cell-titer Glo assay. The data set is classed as cell-based. To be noted: caco-2, 3 h, dose 108 µg/ml. An outline of the steps: as §2
Data set [11] concerns Caco-2. As to the kind of experiment: Cytotoxicity against undifferentiated human Caco2 cells assessed as ATP level at 108 ug/ml incubated for 3 hrs by Cell-titer Glo assay. To be noted: caco-2, 3 h, dose 108 µg/ml. It is filed as cell-based. An outline of the steps: as §2
The test system of the next data set is PC-3. As to the kind of experiment: Cytotoxicity against human PC3 cells assessed as cell viability at 108 ug/ml incubated for 3 hrs by Cell-titer Glo assay. To be noted: pc-3, 3 h, dose 108 µg/ml. It is filed as cell-based. An outline of the steps:
as §2

The test system of a further data set is HEK293. Description: Cytotoxicity against HEK293 cells expressing OAT3 assessed as cell viability at 108 ug/ml incubated for 3 hrs by Cell-titer Glo assay. It is filed as ADME, cell-based. To be noted: human, hek293, 3 h, dose 108 µg/ml. The method in brief:
as §2

Data set [12] can be described thus: Cytotoxicity against MDCK1 assessed as cell viability at 108 ug/ml incubated for 3 hrs by Cell-titer Glo assay. The arrangement: species or system Canis lupus familiaris. To be noted: dog, mdck1, 3 h, dose 108 µg/ml. An outline of the steps: as §2
For data set [13], the system named is Caco-2. Description: Cytotoxicity against human Caco2 cells assessed as cell viability at 108 ug/ml incubated for 3 hrs by MTT assay. The data set is classed as cell-based. To be noted: caco-2, 3 h, dose 108 µg/ml. The method in brief: as §3
Data set [14] concerns Caco-2. Description: Cytotoxicity against differentiated human Caco2 cells assessed as increase in ATP level at 100 ug/ml incubated for 3 hrs by Cell-titer Glo assay. To be noted: caco-2, 3 h, dose 100 µg/ml. It is filed as cell-based. An outline of the steps:
as §2

Data set [15] concerns Caco-2. As to the kind of experiment: Cytotoxicity against undifferentiated human Caco2 cells assessed as ATP level at 100 ug/ml incubated for 3 hrs by Cell-titer Glo assay. The data set is classed as cell-based. To be noted: caco-2, 3 h, dose 100 µg/ml. The method in brief:
as §2

For data set [16], the system named is Caco-2. As to the kind of experiment: Cytotoxicity against human Caco2 cells assessed as cell viability at 100 ug/ml incubated for 3 hrs by MTT assay. The data set is classed as cell-based. To be noted: caco-2, 3 h, dose 100 µg/ml. The method in brief: as §3
Data set [17] is described as follows: Cytotoxicity against human PC3 cells assessed as decrease in ATP level at 100 ug/ml incubated for 3 hrs by Cell-titer Glo assay relative to control. It is filed as cell-based, PC-3. To be noted: at 100 µg/mL, read-out: INH. The method in brief: as §2

In brackets after ≈: the same amount, converted by molar mass.

For `C=C[C@]1(C)C[C@@H](OC(=O)CS[C@@H]2C[C@H]3CC[C@@H](C2)N3C)[C@]2(C)[C@H](C)CC[C@]3(CCC(=O)[C@H]32)[C@@H](C)[C@@H]1O` [RETAPAMULIN], the MIC was found to be 0.25 µg/mL (≈ 0.483 µM) in the data set with Staphylococcus aureus [1]; 0.25 µg/mL (≈ 0.483 µM) in the data set on Staphylococcus aureus [3]; 0.12 µg/mL (≈ 0.232 µM) with Staphylococcus aureus [4]; 0.25 µg/mL (≈ 0.483 µM) against Staphylococcus aureus [5]; 0.5 µg/mL (≈ 0.966 µM) in [6]. Further, in the data set with Staphylococcus aureus [2], the MBC was above 2 µg/mL. For the same compound, the Activity entry is “Toxic” in the data set on Caco-2 [7], “Non-Toxic” in the data set on Caco-2 [8] and “Non-Toxic” in the data set on Caco-2 [9].

As to `C=C[C@]1(C)C[C@@H](OC(=O)Cn2cc(-c3ccc(Cn4cnc5c(N)ncnc54)cc3)nn2)[C@]2(C)[C@H](C)CC[C@]3(CCC(=O)[C@H]32)[C@@H](C)[C@@H]1O`, the MIC against Staphylococcus aureus [1] is 0.03 µg/mL (≈ 0.046 µM); in the data set with Staphylococcus aureus [3] it was 0.06 µg/mL (≈ 0.0919 µM); against Staphylococcus aureus [4], 0.03 µg/mL (≈ 0.046 µM); against Staphylococcus aureus [5] it was 0.06 µg/mL (≈ 0.0919 µM); in data set [6], 0.25 µg/mL (≈ 0.383 µM). This compound also returned a minimal bactericidal concentration (MBC) against Staphylococcus aureus [2] of 0.12 µg/mL (≈ 0.184 µM). Further, the Activity result was “Toxic” in the data set with Caco-2 [10]; “Non-Toxic” in the data set with Caco-2 [11]; “Non-Toxic” in the data set on PC-3; “Non-Toxic” in the data set with HEK293; “Non-Toxic” in data set [12]; “Non-Toxic” with Caco-2 [13].

On to `C=C[C@]1(C)C[C@@H](OC(=O)CSC(C)(C)CNC(=O)[C@H](N)C(C)C)[C@]2(C)[C@H](C)CC[C@]3(CCC(=O)[C@H]32)[C@@H](C)[C@@H]1O` [VALNEMULIN], for which the minimum inhibitory concentration (MIC) in the data set on Staphylococcus aureus [1] was 0.06 µg/mL (≈ 0.106 µM); against Staphylococcus aureus [3], 0.12 µg/mL (≈ 0.212 µM); against Staphylococcus aureus [4], 0.06 µg/mL (≈ 0.106 µM); in the data set with Staphylococcus aureus [5], 0.06 µg/mL (≈ 0.106 µM); in data set [6], 0.25 µg/mL (≈ 0.443 µM). This compound also came in with a minimal bactericidal concentration (MBC) against Staphylococcus aureus [2] of 0.12 µg/mL (≈ 0.212 µM). Further, the Activity entry in the data set on Caco-2 [14] was “Toxic”; with Caco-2 [15], “Non-Toxic”; in the data set on Caco-2 [16], “Non-Toxic”. Besides, the cytotoxicity at 3 h, 100 ug/ml in [17] was found to be 22%.

A word on the MIC: it is the lowest concentration that inhibits growth of the organism. A lower MIC goes with inhibition by little substance. What is called MBC is the smallest concentration meeting the test's criterion for killing. Low values mean greater bactericidal potency, high ones weaker bactericidal potency.
